The record followed here is ChEMBL document CHEMBL1134406, “Azepanone-based inhibitors of human and rat cathepsin K” (J Med Chem, 2001).

As a reminder, the Ki is a dissociation constant, usually derived from enzyme kinetics or from competition with a known ligand. A low value points to higher affinity. By IC50 is commonly meant the concentration that inhibits the measured activity by half. One may read the half-life as how long it takes for the measured level to halve. A low value points to rapid decline. Usually clearance stands for a measure of how efficiently the substance is removed, as volume per time. Lower therefore signals inefficient removal. By bioavailability is commonly meant the share of a dose that reaches the circulation, judged against a reference dose that is usually intravenous. Higher therefore signals good availability.

The target of one series is Cathepsin B (Homo sapiens, UniProt P07858). As to the kind of experiment: Inhibitory activity against Human cathepsin B.
Series [1] has as its target T1, Cathepsin K (Homo sapiens, UniProt P43235).
T1 sequence (P43235 whole entry): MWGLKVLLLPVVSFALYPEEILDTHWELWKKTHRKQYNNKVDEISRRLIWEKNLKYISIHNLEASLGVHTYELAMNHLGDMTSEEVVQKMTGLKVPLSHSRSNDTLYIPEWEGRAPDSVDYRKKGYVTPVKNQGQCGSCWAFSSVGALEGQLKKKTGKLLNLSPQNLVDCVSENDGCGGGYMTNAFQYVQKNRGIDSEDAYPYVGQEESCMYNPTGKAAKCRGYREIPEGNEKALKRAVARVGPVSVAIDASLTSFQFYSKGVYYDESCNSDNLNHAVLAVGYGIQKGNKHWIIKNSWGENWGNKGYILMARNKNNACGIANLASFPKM
The experiment in a line: Inhibition of Human cathepsin K.

Another series has as its target Cathepsin S (Homo sapiens, UniProt P25774). The experiment in a line: Inhibitory activity against Human cathepsin S.
Series [2] can be described thus: Volume of distribution in male Sprague-Dawley rat. The format is ADME, organism-based. The settings on record: in vivo, read-out: Vdss. An outline of the steps:
(§1)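 Crossover in rats over 2 study days, 2 days apart: 30-min IV infusion on day 1, oral bolus gavage in the same animals on day 2. Blood taken from lateral tail vein, plasma by centrifugation, drug quantified by LC/MS/MS (LLOQ 5–10 ng/mL). PK parameters from plasma concentration–time data by standard analysis.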

For series [3], the target named is T1, Cathepsin K. As to the kind of experiment: In vitro IC50 value was measured using in situ cytochem assay.
The target of series [4] is T2, Cathepsin K (Rattus norvegicus, UniProt O35186).
T2 sequence (O35186 whole entry): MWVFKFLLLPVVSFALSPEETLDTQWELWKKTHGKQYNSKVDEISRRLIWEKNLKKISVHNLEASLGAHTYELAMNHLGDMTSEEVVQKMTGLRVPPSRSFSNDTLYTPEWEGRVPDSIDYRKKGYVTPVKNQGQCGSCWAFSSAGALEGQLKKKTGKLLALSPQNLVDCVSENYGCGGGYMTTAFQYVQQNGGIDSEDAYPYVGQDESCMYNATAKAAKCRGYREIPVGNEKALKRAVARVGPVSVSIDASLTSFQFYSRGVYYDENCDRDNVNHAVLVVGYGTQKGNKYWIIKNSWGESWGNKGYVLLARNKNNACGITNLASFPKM
As to the kind of experiment: Inhibitory activity against Rat cathepsin K.

Series [5] in a line: half life period in male Sprague-Dawley rat. Type of series: ADME, organism-based. Particulars: in vivo. In a few lines:
as §1

Series [6] is described as follows: plasma clearance in male Sprague-Dawley rat. Type of series: ADME, organism-based. In a few lines:
as §1

In a further series the target is Procathepsin L (Homo sapiens, UniProt P07711). As to the kind of experiment: Inhibitory activity against Human cathepsin L.
The nature of series [7]: Bioavailability in rat (Sprague-Dawley) (male). Type of series: ADME, organism-based. The settings on record: in vivo. In a few lines:
as §1

The nature of series [8]: volume distribution in male Sprague-Dawley rat. The format is ADME, organism-based. The settings on record: in vivo, read-out: Vdss. An outline of the steps:
as §1

Procathepsin L, sequence (P07711 whole entry): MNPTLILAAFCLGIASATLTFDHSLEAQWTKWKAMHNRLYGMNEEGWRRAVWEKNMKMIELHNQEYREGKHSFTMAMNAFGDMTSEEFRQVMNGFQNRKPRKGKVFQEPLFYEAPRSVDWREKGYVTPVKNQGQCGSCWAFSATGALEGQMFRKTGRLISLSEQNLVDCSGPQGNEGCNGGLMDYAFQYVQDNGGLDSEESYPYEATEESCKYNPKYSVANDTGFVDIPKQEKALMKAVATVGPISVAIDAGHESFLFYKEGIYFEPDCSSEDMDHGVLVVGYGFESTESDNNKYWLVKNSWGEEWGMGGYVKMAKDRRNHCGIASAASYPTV
Cathepsin S, sequence (P25774 whole entry): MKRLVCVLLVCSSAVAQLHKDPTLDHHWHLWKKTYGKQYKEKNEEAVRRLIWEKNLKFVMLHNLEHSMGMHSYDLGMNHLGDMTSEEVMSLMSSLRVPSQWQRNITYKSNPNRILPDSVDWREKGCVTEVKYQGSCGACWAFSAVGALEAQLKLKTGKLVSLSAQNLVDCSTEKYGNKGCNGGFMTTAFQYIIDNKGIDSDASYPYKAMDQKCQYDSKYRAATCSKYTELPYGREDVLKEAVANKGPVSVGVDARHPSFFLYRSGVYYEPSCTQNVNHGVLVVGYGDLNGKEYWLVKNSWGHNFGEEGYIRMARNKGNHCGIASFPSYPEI

Take `CC(C)C[C@H](NC(=O)OCc1ccccc1)C(=O)N1CCC(NC(=O)[C@@H](CC(C)C)NC(=O)OCc2ccccc2)C(=O)C1` (stereo partly drawn): the inhibitory constant (Ki) was determined as 440 nM at Cathepsin B and 2.6 nM on Cathepsin K [1].
As for `CC(C)C[C@H](NC(=O)OCc1ccccc1)C(=O)NCC(=O)CNC(=O)[C@H](CC(C)C)NC(=O)OCc1ccccc1`, affinity at Cathepsin S was put at a Ki of 890 nM.
For `CC(C)C[C@H](NC(=O)c1cc2cc(OCCN3CCOCC3)ccc2o1)C(=O)N[C@H]1CCCN(C(=O)Cc2cccc(-c3ccccn3)c2)CC1=O`, the inhibitory constant (Ki) on Cathepsin B is 100 nM; at Cathepsin S, 14 nM; on Cathepsin K [4] it was 4.8 nM; on Procathepsin L, 0.49 nM; on Cathepsin K [1], 0.0048 nM. Moreover, in series [2], the Vd is 1.29 L/kg. On Cathepsin K [3], this molecule gave an IC50 of 30 nM. In series [5], this molecule displayed a half-life of 338 min. Moreover, the clearance in series [6] was determined as 39.7 mL/min/kg. This molecule also had a bioavailability in series [7] of 2.1%.
As for `CC(C)C[C@H](NC(=O)OCc1ccccc1)C(=O)N[C@@H]1CCCN(C(=O)[C@H](CC(C)C)NC(=O)OCc2ccccc2)CC1=O`, the Ki on Cathepsin S is 97 nM; at Procathepsin L it was 290 nM; at Cathepsin K [1] it was 15 nM.
With `CC(C)C[C@H](NC(=O)c1cc2ccccc2o1)C(=O)N[C@H]1CCCN(S(=O)(=O)c2ccccn2)CC1=O`, the Ki at Cathepsin B was 500 nM; at Cathepsin K [4], 60 nM; on Procathepsin L it was 2.2 nM. For the same molecule, the Vd in series [2] was 1.86 L/kg. Also, the half-life in [5] was 29.8 min. Further, the clearance in series [6] came to 49.2 mL/min/kg. Also, the bioavailability in series [7] stood at 42.1%.
For `CC(C)C[C@H](NC(=O)c1cc2ccccc2o1)C(=O)NC1CCCN(S(=O)(=O)c2ccccn2)CC1O` (stereo partly drawn), the Ki on Cathepsin K [1] was above 1000 nM.
For `CC(C)C[C@H](NC(=O)OCc1ccccc1)C(=O)N1CC(=O)C(NC(=O)[C@@H](CC(C)C)NC(=O)OCc2ccccc2)C1` (stereo partly drawn), the Ki on Cathepsin B is above 1000 nM; at Cathepsin K [1] it was 2.3 nM.
On Cathepsin K [1], `CC(C)C[C@H](NC(=O)c1cc2cc(OCCN3CCOCC3)ccc2o1)C(=O)N[C@@H]1CCCN(C(=O)Cc2cccc(-c3ccccn3)c2)CC1=O` came in with an inhibition constant Ki of 4.7 nM.
For the molecule `CC(C)C[C@H](NC(=O)c1cc2ccccc2o1)C(=O)NCC(=O)CNS(=O)(=O)c1ccccn1`, the Vd in series [8] came out at 0.65 L/kg. Also, the half-life in series [5] was 27 min. In addition, the clearance in series [6] came out at 33.1 mL/min/kg. The molecule further gave a bioavailability in series [7] of 3.3%. For the same molecule, the Ki at Cathepsin K [1] came out at 1.6 nM.
`CC(C)C[C@H](NC(=O)OCc1ccccc1)C(=O)N1CCCC(NC(=O)[C@@H](CC(C)C)NC(=O)OCc2ccccc2)C(=O)C1` (stereo partly drawn) had a Ki on Cathepsin K [1] of 30 nM.
For the molecule `CC(C)C[C@H](NC(=O)c1cc2ccccc2o1)C(=O)N[C@@H](C)C(=O)CNS(=O)(=O)c1ccccn1`, the Ki at Cathepsin B is 59 nM; on Cathepsin S, 20 nM; at Cathepsin K [1], 7.5 nM. The Vd in series [2] worked out at 0.71 L/kg. Besides, the half-life in [5] came to 33.2 min. The same molecule gave a clearance in series [6] of 32.5 mL/min/kg. This molecule came in with a bioavailability in [7] of 3.2%.
For the molecule `CC(C)C[C@H](NC(=O)c1cc2ccccc2o1)C(=O)N[C@@H]1CCCN(S(=O)(=O)c2ccccn2)CC1=O`, in [8], the Vd amounted to 1.64 L/kg. Moreover, the half-life in series [5] was determined as 33.2 min. The molecule further showed a clearance in [6] of 51.9 mL/min/kg. Further, the bioavailability in series [7] is 9.7%.
Turning to `CC(C)C[C@H](NC(=O)OCc1ccccc1)C(=O)NC1CCCN(C(=O)[C@H](CC(C)C)NC(=O)OCc2ccccc2)CC1=O` (stereo partly drawn), the Ki at Cathepsin S worked out at 26 nM; on Procathepsin L, 47 nM; on Cathepsin K [1], 2 nM.
As to `CC(C)C[C@H](NC(=O)c1cc2ccccc2o1)C(=O)N[C@@H](C)C(=O)CN(C)S(=O)(=O)c1ccccn1`, the Vd in series [8] came out at 1.15 L/kg. The molecule also registered a half-life in [5] of 21.5 min. The molecule further had a clearance in series [6] of 44.6 mL/min/kg. In [7], this molecule yielded a bioavailability of 2.5%. The molecule also came in with a Ki on Cathepsin K [1] of 670 nM.
For `CC(C)C[C@H](NC(=O)c1cc2cc(OCCN3CCOCC3)ccc2o1)C(=O)NC1CCCN(C(=O)Cc2cccc(-c3ccccn3)c2)CC1O` (stereo partly drawn), the affinity at Cathepsin K [1], expressed as Ki, was 54 nM.
